Bioassay records (PubChem)
Only some compounds are listed: those with a hit (about 4.9% of all), similar ones and a draw of the others.
STAT3 inh: reduces IL-6 driven STAT3 reporter signal; U3A cells, IL-6 STAT3-luciferase reporter, luminescence; host cell line lacks STAT1; inhibition, % at 5.5 µM; 190,000 tested, 0.89% active; AID 862;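 active means inhibition above the mean inhibition across all screened compounds plus 3 SD, cut at about 44% in these data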;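 further: 0% = DMSO only wells and 100% = 100 µM nifuroxazide control wells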
NF-kB expr up: raises NF-kB expression in human neuronal cells. NF-kB reporter expression; hits give high values. fold change at 12.5 µM. 190,000 tested, 1.6% active; in the data active means fold change above about 3.3
STAT1 blocker: STAT1 signaling inhibition | NIH 3T3 STAT1-luciferase reporter, IFN-gamma, luminescence | inhibition, % at 5.5 µM | 200,000 tested, 0.35% active | AID 920;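 active means inhibition above a set limit, the mean inhibition across all tested compounds plus 3 SD, cut at about 34% in these data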;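 further: 0% = IFN-gamma with DMSO and 100% = IFN-gamma with 300 µM nifuroxazide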
STAT3 act: increases IL-6 driven STAT3 reporter signal. activation (% of control), % at 5.6 µM. 190,000 tested, 0.91% active. U3A cells, IL-6 STAT3-luciferase reporter, luminescence; 100% = signal with IL-6 EC80 alone. AID 871;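 active means activation above the screen-wide mean of compound activation plus 3 SD, cut at about 130% in these data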;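 further: 0% = background luminescence of wells with medium and substrate only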
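Assay system – human STAT1-deficient U3A cells with stable STAT3-luciferase reporter · Also added – IL-6 (33 ng/mL) · Schedule – compound 1 h, then IL-6 6 h at 37 °C · Technique – reporter luminescence signal · Evaluation – % activation versus median of IL-6-stimulated wells · Benchmarks – IL-6-only wells as 100% reference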
APP 5'UTR act: activates APP 5'UTR luciferase reporter. SH-SY5Y APP 5'UTR luciferase reporter, luminescence; zero percent = DMSO vehicle wells. activation, % at 2 µM. 190,000 tested, 1% active. AID 1276;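 active means activation above a set limit, based on mean plus 3 SD of controls, cut at about 140% in these data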
STAT1 activator: STAT1 signaling activation | NIH 3T3 STAT1-luciferase reporter, IFN-gamma, luminescence; 100% = IFN-gamma alone, no compound | activation (% of control), % at 5.5 µM | 200,000 tested, 2.6% active | AID 932;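 active means activation above the screen-wide mean activation plus 3 SD, cut at about 130% in these data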;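 further: raw ratio to IFN-gamma control signal so 100% means no change and 0% no light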
Active calls of the source: *; . = not tested or not shown.

SMILES	STAT3 inh	NF-kB expr up	STAT1 blocker	STAT3 act	APP 5'UTR act	STAT1 activator
CN(C)C(=O)COc1ccc(Oc2ccccc2)cc1	5	1.4	-14	99	-10	111
O=C(Nc1cccc(Cl)c1)Nc1ccc(Br)cc1F	20	1	-13	83	64	112
C/C(=N\Nc1cc(Cl)nc(C)n1)c1ccc(C)cc1	13	.	-7	98	13	106
CCOC(=O)C1=C(CSc2nc(CC)c(C)cc2C#N)OC(N)=C(C#N)C1c1ccccc1 (stereo not given)	4	0.96	14	102	11	87
O=S(=O)(c1ccccc1)N1CCC2(CC1)OCCO2	8	.	-3	98	4	103
COc1ccc(-c2nc3ccc([N+](=O)[O-])cc3o2)cc1	16	2.8	-13	90	150*	111
COc1ccc(C(=O)Nc2nc(-c3cccs3)cs2)cc1	17	1.5	-41	91	84	137*
O=C(Nc1ccc2c(c1)OCO2)OCc1ccccc1	6	5.1*	-38	99	140*	135*
COc1cc(/C=N\NC(=O)c2ccc(=O)[nH]n2)cc(OC)c1OC	-16	3.5*	9	124	-10	92
C/C(=N\NC(=O)c1csc(C)c1C)c1ccc(C)s1	-11	1.2	-20	106	17	121
Cc1c(N/C=C/C(=O)c2cccs2)c(=O)n(-c2ccccc2)n1C	4	0.91	-30	99	29	128
CC(=O)Nc1ccc(NC(=O)CSc2nnc(C)c(=O)[nH]2)cc1	-10	1.2	-1	108	-7	101
COc1ccccc1C(=O)Oc1ccc(C(C)C)cc1	-2	1.1	-1	107	26	100
O=c1c(Br)c(N2CCCCC2)cnn1-c1ccccc1	14	3.9*	-51	90	166*	147*
COC(=O)CSc1nc(-c2cccs2)ccc1C#N	-4	7.3*	-37	108	152*	133*
O=C(O)c1cc(N/N=C/c2cccs2)ccc1Cl	-30	1.9	-12	130	152*	108
C/C(=N/NC(=O)c1cnccn1)c1cccs1	-2	2	-39	103	27	135*
Cc1ccccc1C(=O)NCCSc1ccccc1	-3	3.6*	-32	108	92	129*
Clc1ccc(OCCSc2ncccn2)cc1	-7	3.2	-34	103	102	131*
CCN(CC)C(=O)Cn1cc(SCC(=O)NC)c2ccccc21	7	1.1	-1	100	-19	101
Nc1ncccc1OCc1ccc(Br)cc1	19	3.1	-47	91	67	141*
COc1ccc(NS(=O)(=O)c2ccc(C)c(NC(=O)c3ccc(C)c(S(=O)(=O)N4CCOCC4)c3)c2)cc1	0	1.1	2	100	-12	98
COc1ccc(CNC(=O)COC(=O)C2CCC(C(C)(C)C)CC2)cc1 (stereo not given)	-7	1	5	106	-8	96
COc1ccc2c(c1)Cc1sc(NC(=O)c3cccnc3)nc1-2	15	0.71	7	89	25	92
CC(C)N=C(NS(=O)(=O)c1ccccc1)C(Cl)(Cl)Cl	-1	3	20	103	-12	82
SMILES	STAT3 inh	NF-kB expr up	STAT1 blocker	STAT3 act	APP 5'UTR act	STAT1 activator
N/C(=N\OC(=O)/C=C/c1ccccc1)c1cccnc1	4	1	-18	102	55	116
CC1=C(C(=O)Nc2ccc(C)cc2C)C(c2ccc(Cl)cc2)n2nc(C(=O)OC(C)C)nc2N1 (stereo not given)	-4	0.92	-6	104	1	105
Cc1ccc(/C=C/C(=O)Nc2nccs2)o1	2	3.2	-54	100	79	148*
COc1ccc(-c2csc(N3CCC(c4ccccc4)C3)n2)cc1 (stereo not given)	12	1.9	-5	90	0	104
Cc1ccc(N2NC3(CCN(C(N)=O)CC3)NC2=O)cc1	1	1.2	-1	103	-10	99
Cc1ccc(-c2nc(SCC(=O)NCC3CCCO3)c(-c3ccccc3)[nH]2)cc1 (stereo not given)	7	0.8	-11	94	12	110
Brc1ccc2[nH]c3c(N4CCc5ccccc5C4)ncnc3c2c1	37	0.46	25	69	-10	79
CCOC(=O)c1nn(-c2ccc(Br)cc2)cc1C(=O)c1cccc2ccccc12	20	6.4*	-12	88	7	111
Cc1ccc(-n2nc3c(n2)/C(=N/O)CC/C3=N\O)cc1	10	4.7*	-33	91	86	130*
CC(=O)Oc1oc(-c2ccccc2)nc1/C=N/c1ccccn1	6	1.3	-32	98	58	129*
c1ccc(-c2nc3cc4ccccc4cc3[nH]2)nc1	86*	2.8	44*	28	157*	60
Cc1nc(N=C(N)N)nc2ccccc12	-18	1.1	-3	116	23	103
CCC(CO)NCC(O)COCc1ccc2c(c1)OCO2 (stereo not given)	14	1.1	7	92	4	92
O=C(NCCCc1ccccc1)c1ccccc1	-8	2	-32	111	21	129*
Cc1ccc(N2CCOCC2)c2c1C(=O)c1ccccc1C2=O	0	0.97	-3	100	-12	102
O=C(CSc1ccccn1)N1CCc2ccccc21	21	3.5*	-34	88	51	133*
Cc1sc(NC(=O)c2ccco2)c(C(c2cccnc2)N2CCN(CCO)CC2)c1C (stereo not given)	15	0.85	-8	96	4	106
NC(=S)Nc1cnc2ccccc2c1	-1	1.4	-5	105	33	104
N/C(=N\OC(=O)c1ccc(Cl)cc1Cl)c1ccccc1	42	2.5	-9	72	174*	108
O=C1CC(c2ccccc2)Sc2nc3ccccc3n21 (stereo not given)	30	2.5	-33	80	168*	132*
C(=N\Nc1ccccn1)/c1ccc2c(c1)OCCO2	31	1	-41	76	140*	137*
Cn1cccc1/C=C(/C#N)c1ccc(F)cc1	18	1.3	0	90	7	98
Cc1cc(C2=NNC(=NC3CC3)SC2)c(C)n1-c1c(C)n(C)n(-c2ccccc2)c1=O	8	1.2	3	96	-16	97
COC(=O)c1ccc(NC(=S)NCCC2=CCCCC2)cc1	34	1	12	80	3	90
CCCCCn1cnc2c(sc3nc4c(cc32)CSC(C)(C)C4)c1=O	-21	1.5	-42	125	91	138*
c1coc(-c2nnc(NC3=NCCC3)o2)c1	-8	2.2	-32	110	55	129*
